Inhibition and fold change (FC) data for three compounds are collected here from ChEMBL document CHEMBL5653631, “A Potent and Selective ULK1 Inhibitor Suppresses Autophagy and Sensitizes Cancer Cells to Nutrient Stress” (iScience, 2018).

The target of assay [1] is MAP/microtubule affinity-regulating kinase 3 (Homo sapiens) (UniProt P27448). The experiment in a line: Inhibition of human recombinant MARK3 at 40 nM in presence of ATP by radiometric assay relative to control.
Assay [2] addresses Mitogen-activated protein kinase kinase kinase 9 (Homo sapiens) (UniProt P80192). Description: Inhibition of human recombinant MLK1 at 40 nM in presence of ATP by radiometric assay relative to control.
Assay [3] concerns the target Tyrosine-protein kinase FRK (Homo sapiens) (UniProt P42685). Description: Inhibition of human recombinant FRK at 40 nM related to control ULK1.
In assay [4] the target is Glycogen synthase kinase-3 beta (Homo sapiens) (UniProt P49841). The experiment in a line: Inhibition of human recombinant GSK3B at 40 nM in presence of ATP by radiometric assay relative to control.
Assay [5] addresses T1, Serine/threonine-protein kinase ULK2 (Homo sapiens) (UniProt Q8IYT8).
T1 sequence (whole entry): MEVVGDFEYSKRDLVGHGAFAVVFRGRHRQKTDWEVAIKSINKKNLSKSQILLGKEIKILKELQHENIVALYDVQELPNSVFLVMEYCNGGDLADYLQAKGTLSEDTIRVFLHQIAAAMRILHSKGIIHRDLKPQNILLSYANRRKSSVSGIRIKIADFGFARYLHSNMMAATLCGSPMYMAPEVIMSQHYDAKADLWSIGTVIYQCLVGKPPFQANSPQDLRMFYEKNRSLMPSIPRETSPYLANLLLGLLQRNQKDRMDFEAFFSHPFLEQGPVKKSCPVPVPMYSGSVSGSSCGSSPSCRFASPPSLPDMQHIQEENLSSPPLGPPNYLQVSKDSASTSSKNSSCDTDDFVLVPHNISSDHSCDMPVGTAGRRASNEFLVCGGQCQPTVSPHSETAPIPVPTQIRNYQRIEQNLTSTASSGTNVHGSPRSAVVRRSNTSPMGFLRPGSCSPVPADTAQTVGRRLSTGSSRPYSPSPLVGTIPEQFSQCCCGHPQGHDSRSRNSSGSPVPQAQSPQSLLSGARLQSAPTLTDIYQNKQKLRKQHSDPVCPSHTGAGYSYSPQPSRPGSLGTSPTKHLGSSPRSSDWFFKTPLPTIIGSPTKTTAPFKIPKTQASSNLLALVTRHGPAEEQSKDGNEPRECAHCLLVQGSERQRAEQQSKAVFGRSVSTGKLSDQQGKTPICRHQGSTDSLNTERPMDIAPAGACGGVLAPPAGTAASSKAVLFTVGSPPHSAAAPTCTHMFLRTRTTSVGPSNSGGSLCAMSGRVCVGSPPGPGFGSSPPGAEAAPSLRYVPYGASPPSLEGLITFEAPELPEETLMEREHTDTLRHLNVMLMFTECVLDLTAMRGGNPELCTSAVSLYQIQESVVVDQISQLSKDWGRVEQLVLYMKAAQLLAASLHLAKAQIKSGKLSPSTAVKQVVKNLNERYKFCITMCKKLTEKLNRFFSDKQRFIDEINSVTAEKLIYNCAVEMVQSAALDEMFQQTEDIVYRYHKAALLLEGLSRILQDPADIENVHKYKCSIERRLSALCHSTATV
Description: Inhibition of human recombinant ULK2 at 40 nM in presence of ATP by radiometric assay relative to control.

Assay [6] has as its target Serine/threonine-protein kinase MRCK beta (Homo sapiens) (UniProt Q9Y5S2). The experiment in a line: Inhibition of human recombinant MRCKb at 40 nM in presence of ATP by radiometric assay relative to control.
Assay [7] has as its target Homeodomain-interacting protein kinase 1 (Homo sapiens) (UniProt Q86Z02). The experiment in a line: Inhibition of human recombinant HIPK1 at 40 nM related to control ULK1.
Assay [8] deals with Serine/threonine-protein kinase Chk2 (Homo sapiens) (UniProt O96017). Description: Inhibition of human recombinant CHK2 at 40 nM related to control ULK1.
Assay [9] deals with Epithelial discoidin domain-containing receptor 1 (Homo sapiens) (UniProt Q08345). Description: Inhibition of human recombinant DDR1 at 40 nM related to control ULK1.
The target of assay [10] is Ribosomal protein S6 kinase alpha-6 (Homo sapiens) (UniProt Q9UK32). The experiment in a line: Inhibition of human recombinant RSK4 at 40 nM related to control ULK1.
Assay [11] has as its target Serine/threonine-protein kinase 26 (Homo sapiens) (UniProt Q9P289). Description: Inhibition of human recombinant MST4 at 40 nM in presence of ATP by radiometric assay relative to control.
The target of assay [12] is SRSF protein kinase 3 (Homo sapiens) (UniProt Q9UPE1). The experiment in a line: Inhibition of human recombinant MSSK1 at 500 nM related to control ULK1.
Assay [13] addresses Dual specificity protein kinase CLK4 (Homo sapiens) (UniProt Q9HAZ1). Description: Inhibition of human recombinant CLK4 at 500 nM related to control ULK1.
Assay [14] has as its target Ephrin type-A receptor 5 (Homo sapiens) (UniProt P54756). Description: Inhibition of human recombinant EphA5 at 500 nM related to control ULK1.
The target in assay [15] is 5'-AMP-activated protein kinase catalytic subunit alpha-2 (Homo sapiens) (UniProt P54646). Description: Inhibition of human recombinant AMPKa2 at 15 nM in presence of ATP by radiometric assay relative to control. Put shortly: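 Panel of 327 recombinant human kinases, each assayed in vitro by radiometric activity assay in duplicate at a single inhibitor concentration per compound, chosen with reference to its ULK1 inhibition. Activity remaining was expressed as percent of vehicle control, and percent inhibition was calculated as 100 minus percent activity remaining.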

Assay [16] deals with Cyclin-dependent kinase 6 (Homo sapiens) (UniProt Q00534). Description: Inhibition of human recombinant CDK6 at 15 nM related to control ULK1.
For assay [17], the target named is Tyrosine-protein kinase HCK (Homo sapiens) (UniProt P08631). Description: Inhibition of human recombinant HCK at 15 nM related to control ULK1.
Assay [18] deals with Fibroblast growth factor receptor 3 (Homo sapiens) (UniProt P22607). The experiment in a line: Inhibition of human recombinant FGFR3 at 15 nM in presence of ATP by radiometric assay relative to control.
The species entered for the next assay is Homo sapiens. Description: Inhibition of human recombinant p70S6K at 15 nM related to control ULK1.
In assay [19] the target is Cyclin-dependent kinase-like 3 (Homo sapiens) (UniProt Q8IVW4). Description: Inhibition of human recombinant CDKL3 at 15 nM related to control ULK1.

Sequence of MAP/microtubule affinity-regulating kinase 3 (Homo sapiens) (P27448 whole entry, looked up): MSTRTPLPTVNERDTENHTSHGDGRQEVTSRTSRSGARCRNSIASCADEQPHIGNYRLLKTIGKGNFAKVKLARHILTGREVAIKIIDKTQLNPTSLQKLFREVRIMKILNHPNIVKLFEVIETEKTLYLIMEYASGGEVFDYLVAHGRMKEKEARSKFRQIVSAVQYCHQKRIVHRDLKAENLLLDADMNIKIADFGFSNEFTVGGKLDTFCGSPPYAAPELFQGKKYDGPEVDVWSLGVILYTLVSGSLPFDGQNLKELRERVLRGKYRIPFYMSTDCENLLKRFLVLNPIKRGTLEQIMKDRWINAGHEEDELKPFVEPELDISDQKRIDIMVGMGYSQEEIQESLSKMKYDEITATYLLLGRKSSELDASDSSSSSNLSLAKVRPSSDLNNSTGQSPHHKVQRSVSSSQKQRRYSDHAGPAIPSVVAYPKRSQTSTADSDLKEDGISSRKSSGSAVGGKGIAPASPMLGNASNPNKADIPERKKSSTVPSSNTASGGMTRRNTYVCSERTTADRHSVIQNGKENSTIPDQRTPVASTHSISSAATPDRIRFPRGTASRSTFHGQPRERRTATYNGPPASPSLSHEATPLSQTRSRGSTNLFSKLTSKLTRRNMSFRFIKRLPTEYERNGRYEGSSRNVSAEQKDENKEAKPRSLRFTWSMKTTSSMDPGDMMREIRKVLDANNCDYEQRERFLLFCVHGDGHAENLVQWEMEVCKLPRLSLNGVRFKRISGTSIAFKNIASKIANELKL
Sequence of Serine/threonine-protein kinase 26 (Homo sapiens) (Q9P289 2-416 limits assumed): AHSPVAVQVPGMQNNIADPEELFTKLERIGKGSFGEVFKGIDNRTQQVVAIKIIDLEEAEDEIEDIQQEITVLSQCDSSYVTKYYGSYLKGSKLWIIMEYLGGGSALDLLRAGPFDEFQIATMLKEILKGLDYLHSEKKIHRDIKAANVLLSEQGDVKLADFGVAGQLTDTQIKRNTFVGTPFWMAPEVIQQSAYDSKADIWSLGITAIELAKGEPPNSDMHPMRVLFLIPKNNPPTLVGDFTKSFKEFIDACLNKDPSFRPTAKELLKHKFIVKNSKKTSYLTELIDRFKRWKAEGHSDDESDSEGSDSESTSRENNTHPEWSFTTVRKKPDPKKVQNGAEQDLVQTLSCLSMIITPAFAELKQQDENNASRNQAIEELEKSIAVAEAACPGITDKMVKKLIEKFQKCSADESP
Sequence of Tyrosine-protein kinase HCK (Homo sapiens) (P08631 2-526 limits assumed): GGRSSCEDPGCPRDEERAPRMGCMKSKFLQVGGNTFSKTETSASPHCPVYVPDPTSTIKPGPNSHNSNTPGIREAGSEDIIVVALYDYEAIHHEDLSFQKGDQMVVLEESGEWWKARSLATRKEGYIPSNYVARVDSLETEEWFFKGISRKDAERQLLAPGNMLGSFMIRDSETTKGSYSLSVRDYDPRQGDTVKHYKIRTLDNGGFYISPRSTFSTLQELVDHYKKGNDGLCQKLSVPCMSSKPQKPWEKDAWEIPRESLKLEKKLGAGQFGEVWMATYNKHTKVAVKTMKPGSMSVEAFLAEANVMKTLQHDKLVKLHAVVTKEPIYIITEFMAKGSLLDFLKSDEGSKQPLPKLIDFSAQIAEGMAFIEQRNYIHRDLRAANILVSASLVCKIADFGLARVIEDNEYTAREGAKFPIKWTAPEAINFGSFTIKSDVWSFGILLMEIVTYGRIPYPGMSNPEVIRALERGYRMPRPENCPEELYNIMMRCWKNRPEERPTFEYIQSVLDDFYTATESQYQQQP
Sequence of Tyrosine-protein kinase FRK (Homo sapiens) (P42685 whole entry): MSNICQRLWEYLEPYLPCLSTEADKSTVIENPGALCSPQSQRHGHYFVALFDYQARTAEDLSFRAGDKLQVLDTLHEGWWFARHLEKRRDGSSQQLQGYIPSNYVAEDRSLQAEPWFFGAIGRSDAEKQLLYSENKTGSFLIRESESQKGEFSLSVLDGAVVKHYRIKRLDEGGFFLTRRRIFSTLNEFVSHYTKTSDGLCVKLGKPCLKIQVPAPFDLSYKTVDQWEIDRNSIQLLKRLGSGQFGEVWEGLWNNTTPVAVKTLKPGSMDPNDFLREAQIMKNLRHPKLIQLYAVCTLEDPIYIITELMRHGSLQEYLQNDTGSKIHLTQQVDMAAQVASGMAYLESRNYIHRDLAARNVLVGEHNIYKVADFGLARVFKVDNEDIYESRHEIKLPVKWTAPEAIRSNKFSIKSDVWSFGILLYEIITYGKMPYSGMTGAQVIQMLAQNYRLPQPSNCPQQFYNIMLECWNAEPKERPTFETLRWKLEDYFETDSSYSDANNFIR
Sequence of Glycogen synthase kinase-3 beta (Homo sapiens) (P49841 whole entry, looked up): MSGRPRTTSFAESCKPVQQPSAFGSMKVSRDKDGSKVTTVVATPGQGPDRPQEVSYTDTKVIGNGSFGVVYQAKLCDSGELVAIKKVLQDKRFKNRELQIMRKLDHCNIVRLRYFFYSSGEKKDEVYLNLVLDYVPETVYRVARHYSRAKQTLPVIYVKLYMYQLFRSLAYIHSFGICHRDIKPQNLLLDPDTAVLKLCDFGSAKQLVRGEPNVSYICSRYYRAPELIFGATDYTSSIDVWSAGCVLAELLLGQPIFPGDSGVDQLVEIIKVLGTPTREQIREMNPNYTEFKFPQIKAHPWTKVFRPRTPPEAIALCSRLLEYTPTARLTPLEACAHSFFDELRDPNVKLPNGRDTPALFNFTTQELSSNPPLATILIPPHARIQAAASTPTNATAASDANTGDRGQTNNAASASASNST
Sequence of Ribosomal protein S6 kinase alpha-6 (Homo sapiens) (Q9UK32 whole entry): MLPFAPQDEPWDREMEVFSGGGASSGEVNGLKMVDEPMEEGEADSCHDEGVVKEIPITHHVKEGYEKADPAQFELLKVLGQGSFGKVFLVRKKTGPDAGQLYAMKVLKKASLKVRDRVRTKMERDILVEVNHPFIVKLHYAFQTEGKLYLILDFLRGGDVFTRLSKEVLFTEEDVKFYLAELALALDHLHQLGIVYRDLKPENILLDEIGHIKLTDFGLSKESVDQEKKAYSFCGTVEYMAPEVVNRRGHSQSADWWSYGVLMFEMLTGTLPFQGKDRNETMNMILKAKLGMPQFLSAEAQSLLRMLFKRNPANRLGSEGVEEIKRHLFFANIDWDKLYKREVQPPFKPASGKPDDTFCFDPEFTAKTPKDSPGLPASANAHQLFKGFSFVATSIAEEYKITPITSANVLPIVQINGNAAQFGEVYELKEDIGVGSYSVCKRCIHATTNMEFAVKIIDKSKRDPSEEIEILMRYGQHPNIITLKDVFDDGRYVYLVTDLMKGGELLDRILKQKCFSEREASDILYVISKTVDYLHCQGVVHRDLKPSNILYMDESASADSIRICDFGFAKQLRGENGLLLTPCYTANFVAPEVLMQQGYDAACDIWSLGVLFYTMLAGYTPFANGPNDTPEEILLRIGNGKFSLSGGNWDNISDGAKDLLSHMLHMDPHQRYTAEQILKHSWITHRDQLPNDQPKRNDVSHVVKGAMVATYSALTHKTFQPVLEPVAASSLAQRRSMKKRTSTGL
Sequence of Epithelial discoidin domain-containing receptor 1 (Homo sapiens) (Q08345 whole entry, the tested form may be a part): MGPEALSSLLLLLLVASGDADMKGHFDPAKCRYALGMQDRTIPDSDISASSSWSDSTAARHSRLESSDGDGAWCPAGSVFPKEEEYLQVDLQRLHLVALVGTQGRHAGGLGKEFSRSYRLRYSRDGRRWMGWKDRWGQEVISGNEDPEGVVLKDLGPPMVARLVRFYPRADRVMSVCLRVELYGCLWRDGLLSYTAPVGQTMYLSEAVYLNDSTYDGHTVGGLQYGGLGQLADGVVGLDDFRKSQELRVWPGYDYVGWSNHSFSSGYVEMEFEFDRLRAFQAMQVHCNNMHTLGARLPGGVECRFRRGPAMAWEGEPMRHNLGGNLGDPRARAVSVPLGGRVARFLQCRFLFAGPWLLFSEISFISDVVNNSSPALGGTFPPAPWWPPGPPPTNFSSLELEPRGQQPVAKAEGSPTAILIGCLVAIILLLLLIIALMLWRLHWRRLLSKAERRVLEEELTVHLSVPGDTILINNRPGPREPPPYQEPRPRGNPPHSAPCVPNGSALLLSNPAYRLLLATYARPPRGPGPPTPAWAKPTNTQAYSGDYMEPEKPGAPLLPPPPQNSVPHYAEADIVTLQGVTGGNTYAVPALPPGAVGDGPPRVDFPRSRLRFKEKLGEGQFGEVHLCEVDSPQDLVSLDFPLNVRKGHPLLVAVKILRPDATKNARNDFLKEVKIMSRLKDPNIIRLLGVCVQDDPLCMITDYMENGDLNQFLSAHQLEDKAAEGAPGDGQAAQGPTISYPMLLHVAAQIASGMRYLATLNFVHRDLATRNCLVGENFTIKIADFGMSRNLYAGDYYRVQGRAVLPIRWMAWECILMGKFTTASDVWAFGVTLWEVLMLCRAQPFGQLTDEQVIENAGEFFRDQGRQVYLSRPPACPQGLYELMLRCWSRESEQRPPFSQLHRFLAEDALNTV
Sequence of 5'-AMP-activated protein kinase catalytic subunit alpha-2 (Homo sapiens) (P54646 whole entry, looked up): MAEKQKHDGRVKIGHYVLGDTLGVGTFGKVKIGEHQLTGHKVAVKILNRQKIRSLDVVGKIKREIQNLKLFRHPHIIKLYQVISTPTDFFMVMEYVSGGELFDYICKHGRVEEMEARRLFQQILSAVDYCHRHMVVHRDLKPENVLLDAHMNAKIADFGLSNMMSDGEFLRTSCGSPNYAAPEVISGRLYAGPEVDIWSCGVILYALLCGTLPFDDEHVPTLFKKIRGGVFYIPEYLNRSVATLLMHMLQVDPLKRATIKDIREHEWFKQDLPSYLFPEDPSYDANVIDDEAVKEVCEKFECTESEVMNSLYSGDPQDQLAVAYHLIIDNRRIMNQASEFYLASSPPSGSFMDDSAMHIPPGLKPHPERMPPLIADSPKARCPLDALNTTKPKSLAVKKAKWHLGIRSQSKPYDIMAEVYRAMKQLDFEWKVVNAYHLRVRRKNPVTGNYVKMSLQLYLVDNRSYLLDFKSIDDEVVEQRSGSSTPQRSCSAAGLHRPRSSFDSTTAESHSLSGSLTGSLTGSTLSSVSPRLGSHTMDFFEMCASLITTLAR

For `O=C(N[C@@H](C1CC1)C(F)(F)F)c1cc(-c2cnn3cc(-c4ccc(F)cc4)cnc23)cs1`, the inhibition (in general, how much of the control response was suppressed) in assay [1] stood at 15%; in assay [2], 7%; in [4], 0%; in assay [5] it was 46%; in assay [6], 5%; in assay [11], 0%. The fold change (FC) in assay [3] was determined as 0; in assay [7], 0; in assay [8], 0; in assay [9], 0.25; in assay [10], 0.

`CNC(=O)c1ccccc1Oc1nc(Nc2cc(OC)c(OC)c(OC)c2)ncc1Br`: the fold change (FC) in assay [12] came out at 0.2; in [13] it was 0.11; in assay [14], 0.26.

`CC(C)[C@H](NC(=O)c1cc(-c2cnn3cc(-c4ccc(OCCN5CCCCC5)cc4)cnc23)cs1)C(F)(F)F`: the inhibition in [15] was 83%; in assay [18], 0%. In addition, the fold change (FC) worked out at 0.09 in assay [16], 0.3 in [17], 0.19 in the assay listed under Homo sapiens and 0.39 in assay [19].
